Reference: publication PMC2637182 (Journal of the American Chemical Society, 2008)
Each block holds one substance with its values, some of them ahead of it.

What was measured:
Experiment in all cases: Continuous fluorescence kinase assay, kinetic parameters of the substrate
Type in all cases: biochemical
Src = Src (Homo sapiens, UniProt P12931); conditions: for Km / Vmax: initial slopes, direct fit of ν vs [S], Briggs-Haldane equation, mean ± s.e.m. of triplicate, SEM; for Catalytic Efficiency: kcat/KM (min^-1 μM^-1) normalized to the BTF substrate
Outline: (§1)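 Sox-labelled peptide substrates were phosphorylated by the kinase and monitored continuously by fluorescence (λex 360 nm, λem 485 nm) in a fluorometer or a 96-well plate reader. KM and Vmax came from initial slopes, corrected for substrate and product fluorescence, and a direct Briggs-Haldane fit of ν vs [S]. Values are mean ± s.e.m. of triplicates. kcat/KM was normalized to the BTF substrate within each kinase.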

MK2 = MK2 (Homo sapiens, UniProt P49137); conditions: initial slopes, direct fit of ν vs [S], Briggs-Haldane equation, mean ± s.e.m. of triplicate, SEM
Outline: (§2)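 Sox-containing peptide substrate becomes fluorescent on phosphorylation through Mg2+ chelation-enhanced fluorescence. Fluorescence was read continuously at λex 360 nm and λem 485 nm. Reaction components were simply mixed, and the reaction was run in a fluorometer or in a 96-well fluorescence plate reader. Rates at varied substrate levels were fitted directly as ν vs [S] to the Briggs-Haldane equation. Each was run in triplicate.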

PKA = PKA (Homo sapiens, UniProt P17612); conditions: for Km / Vmax: initial slopes, direct fit of ν vs [S], Briggs-Haldane equation, mean ± s.e.m. of triplicate, SEM
Outline: as §1

Akt1 = Akt1 (Homo sapiens, UniProt P31749); conditions: initial slopes, direct fit of ν vs [S], Briggs-Haldane equation, mean ± s.e.m. of triplicate, SEM
Outline: as §2

Pim2 = Pim2 (Homo sapiens, UniProt Q9P1W9); conditions: initial slopes, direct fit of ν vs [S], Briggs-Haldane equation, mean ± s.e.m. of triplicate, SEM
Abl = Abl (Homo sapiens, UniProt P00519); conditions: initial slopes, direct fit of ν vs [S], Briggs-Haldane equation, mean ± s.e.m. of triplicate, SEM
Outline: as §2

PKCβI = PKCβI (Homo sapiens, UniProt P05771)
IRK = IRK (Homo sapiens, UniProt P06213); conditions: for Km / Vmax: initial slopes, direct fit of ν vs [S], Briggs-Haldane equation, mean ± s.e.m. of triplicate, SEM; for Catalytic Efficiency: kcat/KM (min^-1 μM^-1) normalized to the BTF substrate
Outline: as §1

PKCδ = PKCδ (Homo sapiens, UniProt Q05655)
[1] = initial slopes, direct fit of ν vs [S], Briggs-Haldane equation, mean ± s.e.m. of triplicate, NS = Not a Substrate, SEM

Sequence of IRK (P06213 1012-1310 limits assumed): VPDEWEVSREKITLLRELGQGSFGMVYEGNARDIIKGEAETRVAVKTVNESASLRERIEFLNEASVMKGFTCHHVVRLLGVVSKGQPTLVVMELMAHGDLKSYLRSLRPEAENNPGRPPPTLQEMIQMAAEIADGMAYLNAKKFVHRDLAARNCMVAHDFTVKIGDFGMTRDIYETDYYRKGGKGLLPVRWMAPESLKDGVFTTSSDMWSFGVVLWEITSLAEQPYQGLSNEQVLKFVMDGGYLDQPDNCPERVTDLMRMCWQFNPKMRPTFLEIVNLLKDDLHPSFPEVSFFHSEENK
Sequence of PKCδ (Q05655 whole entry): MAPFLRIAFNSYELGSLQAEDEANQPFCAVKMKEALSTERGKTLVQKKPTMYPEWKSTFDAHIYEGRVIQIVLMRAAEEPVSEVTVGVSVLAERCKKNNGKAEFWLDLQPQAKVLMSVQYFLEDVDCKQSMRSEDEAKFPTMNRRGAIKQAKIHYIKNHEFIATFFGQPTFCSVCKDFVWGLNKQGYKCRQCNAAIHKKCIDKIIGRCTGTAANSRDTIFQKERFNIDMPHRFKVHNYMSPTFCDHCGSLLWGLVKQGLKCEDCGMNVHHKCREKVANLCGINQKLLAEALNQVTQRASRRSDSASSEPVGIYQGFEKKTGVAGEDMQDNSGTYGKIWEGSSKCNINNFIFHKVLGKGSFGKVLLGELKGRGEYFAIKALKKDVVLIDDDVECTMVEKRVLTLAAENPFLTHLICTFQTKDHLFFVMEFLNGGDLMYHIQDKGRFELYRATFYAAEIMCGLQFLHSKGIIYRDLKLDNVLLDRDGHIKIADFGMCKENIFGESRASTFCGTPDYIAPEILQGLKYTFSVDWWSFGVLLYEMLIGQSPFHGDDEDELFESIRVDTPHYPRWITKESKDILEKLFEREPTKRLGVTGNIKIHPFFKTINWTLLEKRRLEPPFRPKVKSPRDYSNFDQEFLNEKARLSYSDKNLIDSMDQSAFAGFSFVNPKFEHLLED
Sequence of PKCβI (P05771 whole entry): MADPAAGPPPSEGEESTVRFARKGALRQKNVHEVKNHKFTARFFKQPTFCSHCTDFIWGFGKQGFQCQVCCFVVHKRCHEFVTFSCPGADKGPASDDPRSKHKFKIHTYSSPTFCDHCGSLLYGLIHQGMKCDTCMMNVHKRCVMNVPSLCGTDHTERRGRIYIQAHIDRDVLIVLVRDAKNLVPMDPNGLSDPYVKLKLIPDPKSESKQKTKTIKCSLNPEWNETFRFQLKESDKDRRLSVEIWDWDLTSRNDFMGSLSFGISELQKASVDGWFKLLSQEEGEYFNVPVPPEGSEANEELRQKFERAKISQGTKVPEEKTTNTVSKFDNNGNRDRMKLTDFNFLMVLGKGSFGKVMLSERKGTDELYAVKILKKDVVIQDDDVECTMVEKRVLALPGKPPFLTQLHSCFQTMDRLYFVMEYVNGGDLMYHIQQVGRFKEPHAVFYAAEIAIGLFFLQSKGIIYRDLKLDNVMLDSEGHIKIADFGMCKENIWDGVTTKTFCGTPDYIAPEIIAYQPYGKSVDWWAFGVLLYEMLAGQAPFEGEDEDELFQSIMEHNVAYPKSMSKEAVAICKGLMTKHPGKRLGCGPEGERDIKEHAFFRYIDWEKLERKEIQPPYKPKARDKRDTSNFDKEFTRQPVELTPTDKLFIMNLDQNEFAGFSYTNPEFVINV
Sequence of Abl (P00519 whole entry, species assumed): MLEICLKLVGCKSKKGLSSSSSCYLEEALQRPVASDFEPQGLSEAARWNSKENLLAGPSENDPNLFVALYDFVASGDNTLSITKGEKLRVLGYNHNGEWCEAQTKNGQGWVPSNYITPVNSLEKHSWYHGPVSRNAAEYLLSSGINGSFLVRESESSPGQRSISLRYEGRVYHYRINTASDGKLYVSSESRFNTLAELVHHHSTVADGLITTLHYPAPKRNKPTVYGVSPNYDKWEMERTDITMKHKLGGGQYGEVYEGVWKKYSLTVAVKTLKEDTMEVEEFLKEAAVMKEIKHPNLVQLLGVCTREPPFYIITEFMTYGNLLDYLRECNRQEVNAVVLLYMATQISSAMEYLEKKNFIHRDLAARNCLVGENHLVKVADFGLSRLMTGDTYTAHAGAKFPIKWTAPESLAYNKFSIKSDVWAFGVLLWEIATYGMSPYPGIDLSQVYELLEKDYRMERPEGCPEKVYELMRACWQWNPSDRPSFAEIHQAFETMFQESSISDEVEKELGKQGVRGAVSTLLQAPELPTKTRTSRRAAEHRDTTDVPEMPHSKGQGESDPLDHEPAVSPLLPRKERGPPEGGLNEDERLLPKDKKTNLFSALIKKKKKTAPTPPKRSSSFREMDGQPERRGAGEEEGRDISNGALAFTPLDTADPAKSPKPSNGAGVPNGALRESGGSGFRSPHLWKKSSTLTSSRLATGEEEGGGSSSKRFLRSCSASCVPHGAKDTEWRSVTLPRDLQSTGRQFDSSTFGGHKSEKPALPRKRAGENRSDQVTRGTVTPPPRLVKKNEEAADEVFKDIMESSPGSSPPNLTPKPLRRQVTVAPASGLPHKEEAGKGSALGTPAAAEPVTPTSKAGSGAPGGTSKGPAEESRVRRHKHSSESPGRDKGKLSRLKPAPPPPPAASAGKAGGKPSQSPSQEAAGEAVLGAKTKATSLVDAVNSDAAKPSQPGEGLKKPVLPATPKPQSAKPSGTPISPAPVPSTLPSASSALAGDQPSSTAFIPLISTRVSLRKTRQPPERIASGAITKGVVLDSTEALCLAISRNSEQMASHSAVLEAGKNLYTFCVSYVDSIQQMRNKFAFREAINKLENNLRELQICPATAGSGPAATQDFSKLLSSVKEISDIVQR
Sequence of Akt1 (P31749 whole entry, species assumed): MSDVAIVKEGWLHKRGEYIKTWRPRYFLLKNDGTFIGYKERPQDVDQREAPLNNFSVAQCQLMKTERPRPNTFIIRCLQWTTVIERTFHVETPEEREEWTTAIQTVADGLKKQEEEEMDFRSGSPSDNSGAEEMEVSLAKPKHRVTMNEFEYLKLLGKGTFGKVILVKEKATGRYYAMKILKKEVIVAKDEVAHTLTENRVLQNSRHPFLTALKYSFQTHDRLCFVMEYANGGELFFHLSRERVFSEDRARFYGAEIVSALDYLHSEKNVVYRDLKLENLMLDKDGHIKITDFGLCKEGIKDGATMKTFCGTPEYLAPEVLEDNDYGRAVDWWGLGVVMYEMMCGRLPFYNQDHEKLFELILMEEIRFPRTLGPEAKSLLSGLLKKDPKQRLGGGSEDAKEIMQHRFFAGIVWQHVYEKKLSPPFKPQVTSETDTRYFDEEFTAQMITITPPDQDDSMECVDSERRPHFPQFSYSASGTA
Sequence of MK2 (P49137 whole entry, species assumed): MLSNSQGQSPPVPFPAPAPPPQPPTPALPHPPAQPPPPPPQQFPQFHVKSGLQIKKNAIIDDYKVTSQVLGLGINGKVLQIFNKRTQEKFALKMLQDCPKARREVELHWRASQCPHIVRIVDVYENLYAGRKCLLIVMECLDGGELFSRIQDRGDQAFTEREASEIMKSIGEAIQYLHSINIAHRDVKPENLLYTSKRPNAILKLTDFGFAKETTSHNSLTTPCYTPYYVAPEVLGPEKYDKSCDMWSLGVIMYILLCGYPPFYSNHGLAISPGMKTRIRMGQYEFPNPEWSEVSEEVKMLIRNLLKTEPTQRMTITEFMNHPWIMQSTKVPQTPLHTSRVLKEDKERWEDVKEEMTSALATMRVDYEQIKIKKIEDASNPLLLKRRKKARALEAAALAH
Sequence of Pim2 (Q9P1W9 whole entry, species assumed): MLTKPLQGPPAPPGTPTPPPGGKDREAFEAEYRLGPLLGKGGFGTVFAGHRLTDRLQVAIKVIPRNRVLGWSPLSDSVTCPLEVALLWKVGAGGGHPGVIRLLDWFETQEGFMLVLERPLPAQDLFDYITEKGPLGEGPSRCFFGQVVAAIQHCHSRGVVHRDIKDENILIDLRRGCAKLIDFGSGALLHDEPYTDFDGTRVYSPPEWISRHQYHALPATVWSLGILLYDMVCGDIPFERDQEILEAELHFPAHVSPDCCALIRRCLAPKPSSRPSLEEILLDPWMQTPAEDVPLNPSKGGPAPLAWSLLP

Substance: Ac-AHLQRQLS*I-CSox-HH-CONH2 [MK2 RDF]
Km (MK2): 1.2 ± 0.2 µM
Vmax (MK2): 1.3 ± 0.1 µmol/mg/min

Substance: Ac-ARKRERAYS*F-CSox-HHA-CONH2 [Akt1 RDF]
Km (Akt1): 0.69 ± 0.11 µM
Vmax (Akt1): 2.5 ± 0.2 µmol/mg/min

Substance: Ac-ARKRRRHPS*G-CSox-PTA-CONH2 [Pim2 RDF]
Km (Pim2): 1.4 ± 0.1 µM
Vmax (Pim2): 0.67 ± 0.02 µmol/mg/min

Substance: Ac-E-CSox-IY*AAPFAKKK-CONH2 [Abl RDF]
Km (Abl): 10.5 ± 1.5 µM
Vmax (Abl): 19.1 ± 1.0 µmol/mg/min

Substance: Ac-LRRAS*L-DPro-Sox-G-CONH2 [PKA BTF]
Km (PKA): 2.7 ± 0.4 µM
Vmax (PKA): 26.5 ± 1.1 µmol/mg/min

Substance: Ac-R-CSox-DY*-Nle-TMQIGKK-CONH2 [IRK RDF]
Km (IRK): 27.1 ± 3.9 µM
Vmax (IRK): 6.3 ± 0.4 µmol/mg/min
Catalytic Efficiency (IRK): 1

Substance: Ac-Sox-PGDY*-Nle-TMQIGKK-CONH2 [IRK BTF]
Km (IRK): 25.7 ± 0.7 µM
Vmax (IRK): 7.3 ± 2.2 µmol/mg/min
Catalytic Efficiency (IRK): 1

Other lines, results leading:

Km (Src): 7 ± 1 µM
Vmax (Src): 3.4 ± 0.2 µmol/mg/min
Catalytic Efficiency (Src): 28
Substance: Ac-AEE-CSox-IY*GEFEAKKKK-CONH2 [Src RDF]

Km (PKA): 2.6 ± 0.3 µM
Vmax (PKA): 17.9 ± 0.8 µmol/mg/min
Catalytic Efficiency (PKA; kcat/KM (min^-1 μM^-1) normalized to the BTF substrate): 1
Substance: Ac-ALRRAS*L-CSox-AA-CONH2 [PKA RDF]

turnover by the kinase (in words) (PKCβI; Figure S3): excellent substrates
Km (PKCβI; [1]): 0.81 ± 0.18 µM
Vmax (PKCβI; [1]): 0.76 ± 0.06 µmol/mg/min
Substance: Ac-LKR-CSox-AS*FKKFA-CONH2 [PKCβI RDF]

turnover by the kinase (in words) (PKCδ; Figure S3): excellent substrates
Km (PKCδ; [1]): 0.48 ± 0.07 µM
Vmax (PKCδ; [1]): 0.39 ± 0.02 µmol/mg/min
Substance: Ac-RKRKGS*F-CSox-YGG-CONH2 [PKCδ RDF]

Km (Src): 30.7 ± 5.8 µM
Vmax (Src): 0.54 ± 0.04 µmol/mg/min
Catalytic Efficiency (Src): 1
Substance: Ac-Sox-PEIY*GEFEAKKKK-CONH2 [Src BTF]
